Source: PubChem
PTK2B oligo ant – blocks oligomerization of human Pyk2 in cells; actives 0.83% (n = 99,000); z-score (the deposit names both 25 µM and 10 µM); Q293 cells, Pyk2 FERM NanoBiT luminescence; hits give low values;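 active = Z-score of -3 or lower, scaled per plate to the spread of control and sample wells; inactive = z-score above -3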;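 also: negative z-score means lost luminescence so less FERM oligomerization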
H69AR growth 86K – growth inhibitors of human H69AR lung tumor cells | actives 6% (n = 85,000) | H69AR lung tumor viability, ATP luminescence, 72 h; hits give low values | viability, % at 10 µM;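 active = viability at or below 40%; inactive = viability above 40%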;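 also: multidrug resistant small cell line overexpressing MRP-1 efflux transporter; 100% = mean luminescence of untreated control wells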
Jurkat viability – cytotoxic compounds reducing Jurkat cell viability; Jurkat E6.1 viability, ATP luminescence, 48 h; actives 1.2% (n = 56,000); AID 463; inhibition, % at 4 µM;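 active = inhibition above the mean inhibition of all tested compounds plus 3 SD, cut at about 28% in these data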
F-actin modifier – cytoskeleton assembly modification; HUVEC TNFa F-actin phalloidin imaging, high content; inhibition, % at 2 µM; actives 0.18% (n = 91,000);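 active = inhibition above the batch mean plus 3 SD and confirmed as a hit by visual image inspection, cut at about 30% in these data, passing the limit was not always enough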
Fibroblast inh – blocks proliferation of human lung fibroblasts | LL 47 human lung fibroblast viability, ATP luminescence; hits give low values | viability, % at 10 µM | actives 1.1% (n = 85,000);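 active = viability at or below 50% in the single dose screen; inactive = viability above 50%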;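 also: compound exposure lasted 72 h before the ATP readout; 100% = median luminescence of untreated cell-only wells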
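Test system: LL 47 human lung fibroblasts / Quantity: 1,150 cells in each well / Medium: IMEM growth medium with 15% fetal bovine serum / Incubation: 72 h compound exposure at 37 °C after overnight plating / Detection: CellTiter-Glo luminescence measuring cellular ATP / Read-out: % viability versus median cells-only luminescence / Benchmarks: cell-only wells, no compound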
HUVEC prolif 384 – inhibitors of human endothelial cell proliferation | HUVEC proliferation, CellTiter-Glo luminescence, 72 h; hits give low values | viability, % at 10 µM (by protocol) | actives 1.1% (n = 86,000) | AID 648;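 active = viability at or below 30%; inactive = viability above 30%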;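 also: 100% = median luminescence of DMSO-only cell control wells on each plate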
Active calls of the source: *; · = no result given. Rows were chosen to be rich in hits. Some 6% of all compounds tested hit in one or more screens of this group.

SMILES | PTK2B oligo ant | H69AR growth 86K | Jurkat viability | F-actin modifier | Fibroblast inh | HUVEC prolif 384
COc1ccc(Nc2cc(C(=O)NCCCN3CCOCC3)c3ccccc3n2)cc1OC | -1.17 | 93.5 | · | 34.7* | 88.9 | 72.4
Cn1c(=O)c2c(SCc3cccc(C(F)(F)F)c3)nc(-c3ccco3)nc2n(C)c1=O | 0.6 | 100.8 | 2.1 | 0.2 | 47.8* | 20.2*
CCC(=O)Oc1ccc(C(=O)Nc2ccc3c(c2)C(=O)N(C2CCCCC2)C3=O)cc1 | -2.67 | 5.3* | · | -1.6 | 93.4 | 55.4
Nc1c(S(=O)(=O)c2cccc(Cl)c2)c2nc3ccccc3nc2n1/N=C/c1ccc(O)c(O)c1 | · | 1.3* | 5.9 | -54.0 | 13.7* | 6.0*
CC(C)(C)Cc1nc(-c2ccc(Cl)cc2)no1 | 0.47 | 98.9 | · | -25.0 | 102.2 | 102.2
Cc1ccc(-c2c3c(=O)n(C)c(=O)n(C)c3c3c(C)cc(C)nn23)cc1 | · | 82.5 | 4.8 | · | 95.4 | 78.8
CC(=O)NCCn1c(SCc2ccc(C)cc2C)nc2ccccc2c1=O | -0.92 | 66.2 | · | 5.4 | 84.5 | 97.0
O=C(Nc1nc2ccccc2n1CCOc1ccccc1)c1ccco1 | -1.55 | 41.5 | 10.6 | 2.3 | 65.3 | 73.6
COc1ccc(Cl)cc1-c1nc(-c2ccc(NC(=O)c3ccncc3)cc2)no1 | 0.33 | · | -3.1 | -5.6 | · | ·
CC(C)CC(=O)NC(NCC1CCCO1)C(Cl)(Cl)Cl (centres undefined) | 0.2 | · | · | 1.2 | · | ·
C=CCn1c(SCC(=O)c2ccc(Cl)s2)nc2ccccc2c1=O | -0.14 | · | · | -4.5 | · | ·
Cc1ccc2cc(CN(CC3CCCO3)S(=O)(=O)c3c(C)ccc4nsnc34)c(=O)[nH]c2c1 (centres undefined) | -2.21 | 82.3 | -6.6 | 27.0 | 89.2 | 107.1
CCOC(=O)N1CCC(NC(=O)c2ccc(CNS(=O)(=O)c3ccc(F)cc3)cc2)CC1 | 0.05 | 55.7 | · | 76.5* | 86.8 | 95.4
Cc1onc(-c2ccccc2Cl)c1C(=O)N1CCc2ccccc21 | -1.06 | 81.7 | 5.8 | · | 98.1 | 112.0
CCOc1ccccc1-c1nc(-c2ccc(NC(=O)c3ccc(Br)o3)cc2)no1 | · | 55.2 | 3.4 | 3.1 | 74.0 | 54.0
COc1ccc(CC(=O)NCc2cccs2)cc1 | 0.37 | 30.4* | 13.8 | -4.7 | 92.6 | 70.5
C=CCNCC(=O)NN=C(c1ccccc1)c1ccccc1 | 0.16 | · | · | -6.6 | · | ·
COc1ccc(F)cc1S(=O)(=O)Nc1ccc(C)cc1 | 0.8 | 53.7 | -3.7 | 5.1 | 101.9 | 81.9
CCOC(=O)N1CCC(Nc2c(-c3ccc(C)c(C)c3)c(=O)c2=O)CC1 | 0.66 | 33.5* | 4.0 | 0.3 | 100.3 | 93.6
COc1ccc(OC)c(-n2c(N)c(C(=O)NCC3CCCO3)c3nc4ccccc4nc32)c1 (centres undefined) | -0.25 | 49.4 | -7.4 | -15.6 | 96.3 | 74.0
O=C(Nn1c(=O)[nH]c2ccccc2c1=O)c1ccco1 | -0.18 | 99.6 | · | 0.4 | 104.0 | 98.4
O=C(NCc1ccncc1)C1CCCCC1 | 0.33 | 106.9 | · | -6.5 | 98.8 | 95.6
Cc1cccc(-c2cc3nc4c(c(N5CCOCC5)n3n2)CCCC4)c1 | -0.77 | 58.3 | 7.2 | -15.6 | 83.8 | 87.2
O=C(/C=C/c1ccc(Cl)c(Cl)c1)n1cccn1 | 0.35 | 10.1* | · | -14.9 | 86.4 | 79.0
CCOC(=O)N1CCC(NC(=O)c2cnn3c(C(F)(F)F)cc(-c4cccc(OC)c4)nc23)CC1 | · | 97.7 | -0.7 | · | 27.1* | 48.3
SMILES | PTK2B oligo ant | H69AR growth 86K | Jurkat viability | F-actin modifier | Fibroblast inh | HUVEC prolif 384
CCCOC(=O)c1ccc(Oc2c(-c3ccc(OC)cc3O)n[nH]c2C)cc1 | -1.1 | 1.6* | -2.8 | 0.2 | 88.2 | 24.8*
c1ccc(-c2nc(NCCCN3CCOCC3)c3ccccc3n2)cc1 | -0.81 | 26.3* | -1.8 | 0.1 | 99.0 | 83.4
COc1cccc(-c2nc(=S)c3c(n2CCCO)CCCC3)c1 | 0.56 | 84.4 | -1.4 | 13.9 | 107.4 | 99.8
Cc1ccc(-n2c(SCC(=O)Nc3ccc4c(c3)OCO4)nnc2-c2cccs2)cc1 | -1.84 | 9.2* | 5.8 | 9.8 | 33.3* | 66.8
O=C(CSc1nnc(-c2cccnc2)n1-c1ccccc1)Nc1ccccn1 | -0.34 | 93.7 | 0.1 | · | 105.7 | 89.6
COc1ccccc1N1CCN(CC(=O)Nc2ccc(CN3CCCCC3)cc2)CC1 | 0.9 | 83.3 | -12.1 | -1.3 | 100.8 | 88.4
